Data reported in ChEMBL document CHEMBL3808299 (J Med Chem, 2016).
pIC50: −log10 of the molar value. The source made the active and inactive calls. No cut-off for these calls is given here.

Key:
HUVEC [1] = test: Antiproliferative activity against HUVEC assessed as inhibition of VEGF induced cell proliferation after 72 hrs by MTS assay; type: functional; settings: Homo sapiens
Method in brief: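 HUVECs were seeded at 3,000 cells/well, attached overnight, then treated with varying drug concentrations. Metabolic activity was read with MTS/PMS after 72 h. GI50 is the mean ± SEM of at least two separate experiments run in triplicate.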

[2] = Inhibition of hedgehog pathway in mouse C3H10T1/2 cells assessed as Gli1 mRNA expression at 1 uM after 24 hrs by qPCR method; type: cell-based; set-up: scale not given: the % may be the effect or the level left; settings: C3H 10T1/2
Method in brief: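 C3H10T1/2 mouse embryonic fibroblasts were stimulated with recombinant mouse Sonic Hedgehog (C25II) and co-treated with compound at 1 μM for 24 h. Endogenous Gli1 mRNA was measured by qPCR and expressed as % of the Hh-ligand-only control (100%).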

[3] = Inhibition of hedgehog pathway in mouse C3H10T1/2 cells assessed as downregulation of Gli1 mRNA expression after 24 hrs by qPCR method; type: cell-based; settings: C3H 10T1/2, 24 h
Method in brief: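 Hh-ligand-stimulated C3H10T1/2 cells (recombinant mouse Sonic Hedgehog C25II) were exposed to a concentration series of compound for 24 h. Gli1 mRNA was read by qPCR. IC50 is the mean ± SEM of at least two separate experiments in triplicate.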

[4] = Inhibition of hedgehog pathway in mouse ASZ cells assessed as downregulation of Gli1 mRNA expression after 48 hrs by qPCR method; type: cell-based
Method in brief: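 ASZ murine BCC cells, whose Hh signaling is constitutively active through a heterozygous PTCH1 mutation, got no added agonist. They were treated with a concentration series for 48 h and Gli1 mRNA was quantified by qPCR. IC50 is the mean ± SEM of at least two separate experiments in triplicate.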

HUVEC [5] = test: Antiangiogenic activity against HUVEC assessed as inhibition of total tube length at 10 uM after 16 hrs by inverted microscopy; type: functional; settings: Homo sapiens
Method in brief: (§1)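 HUVECs in M199 with 1% FBS and penicillin/streptomycin, 50,000 cells per well, on Matrigel diluted 1:1 with DMEM and set at 37°C. Cells attached for 20-30 min, then got DMSO, suramin (10 uM) or drug at 10, 1 or 0.1 μM for 16 h. Eight phase-contrast fields per well were imaged. Total tube length and junctions were scored relative to DMSO (100%). Each assay was repeated at least three times.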

HUVEC [6] = test: Antiangiogenic activity against HUVEC assessed as inhibition of total tube junctions at 10 uM after 16 hrs by inverted microscopy; type: functional; settings: Homo sapiens; method in brief: as §1
Cytochrome P450 3A4 = Cytochrome P450 3A4 (Homo sapiens, UniProt P08684); test: Inhibition of CYP3A4 in human liver microsomes using testosterone as substrate after 10 mins by LC/MS/MS analysis; type: ADME
HUVEC [7] = test: Antiangiogenic activity against HUVEC assessed as inhibition of total tube length at 1 uM after 16 hrs by inverted microscopy; type: functional, cell-based; settings: Homo sapiens; method in brief: as §1
HUVEC [8] = test: Antiangiogenic activity against HUVEC assessed as inhibition of total tube junctions at 1 uM after 16 hrs by inverted microscopy; type: functional, cell-based; settings: Homo sapiens; method in brief: as §1
[9] = Inhibition of hedgehog pathway in mouse MERP MB cells assessed as downregulation of Gli1 mRNA expression after 48 hrs by qPCR method; type: cell-based
Method in brief: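 Primary medulloblastoma cells from Math1-Cre-ER;Ptc fl/fl mice were incubated with compound for 48 h. Gli1 mRNA was measured by qPCR. IC50 is the mean ± SEM of two separate experiments.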

[10] = Antiproliferative activity against mouse MERP MB cells assessed as cell growth inhibition using methyl-[3H]thymidine after 48 hrs by liquid scintillation spectrophotometry; type: functional; settings: Medulloblastoma cell
Method in brief: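 Primary MB cells isolated from Math1-Cre-ER;Ptc fl/fl (MERP) mouse tumours were cultured in vitro and exposed to compound for 48 h to measure proliferation. GI50 is the mean ± SEM of at least two separate experiments in triplicate.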

[11] = Inhibition of hedgehog pathway in mouse Shh-Light2 cells after 46 hrs by luciferase reporter gene assay; type: cell-based; settings: Shh Light2, 46 h
HUVEC [12] = test: Antiproliferative activity against HUVEC assessed as inhibition of VEGF induced cell proliferation using methyl-[3H]thymidine after 36 hrs; type: functional, cell-based; settings: Homo sapiens

Sequence of Cytochrome P450 3A4 (P08684 whole entry): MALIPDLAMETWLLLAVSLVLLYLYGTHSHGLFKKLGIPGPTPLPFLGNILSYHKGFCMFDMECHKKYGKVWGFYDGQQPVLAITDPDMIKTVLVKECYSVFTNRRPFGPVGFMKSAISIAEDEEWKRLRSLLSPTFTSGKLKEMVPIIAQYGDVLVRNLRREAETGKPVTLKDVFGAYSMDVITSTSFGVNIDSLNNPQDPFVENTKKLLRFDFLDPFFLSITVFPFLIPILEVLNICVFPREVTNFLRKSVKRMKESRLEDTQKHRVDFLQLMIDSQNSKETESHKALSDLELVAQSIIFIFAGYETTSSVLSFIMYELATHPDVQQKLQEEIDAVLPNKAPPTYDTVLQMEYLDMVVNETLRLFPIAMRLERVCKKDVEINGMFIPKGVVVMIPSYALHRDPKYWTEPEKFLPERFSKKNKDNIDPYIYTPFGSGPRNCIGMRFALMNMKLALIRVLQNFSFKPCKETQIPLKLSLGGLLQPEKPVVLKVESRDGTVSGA

| SMILES | GI50 (HUVEC [1]) [nM] | Activity [2] [%] | pIC50 [3] | pIC50 [4] | further results |
| --- | --- | --- | --- | --- | --- |
| CCC(C)n1ncn(-c2ccc(N3CCN(c4ccc(OCC5COC(C)(C)O5)cc4)CC3)cc2)c1=O (stereo not given) | > 100000 | 71.4 | – | – | – |
| CCC(C)n1ncn(-c2ccc(N3CCN(c4ccc(O)cc4)CC3)cc2)c1=O (stereo not given) | > 100000 | 45.7 | – | – | – |
| CCCn1ncn(-c2ccc(N3CCN(c4ccc(OC[C@H]5CO[C@@](C)(c6ccc(Cl)cc6Cl)O5)cc4)CC3)cc2)c1=O | 24900 | – | < 5.00 | 6.27 | – |
| Cc1ccc(C(=O)Nc2ccc(S(=O)(=O)O)c3cc(S(=O)(=O)O)cc(S(=O)(=O)O)c23)cc1NC(=O)c1cccc(NC(=O)Nc2cccc(C(=O)Nc3cc(C(=O)Nc4ccc(S(=O)(=O)O)c5cc(S(=O)(=O)O)cc(S(=O)(=O)O)c45)ccc3C)c2)c1 [SURAMIN] | – | – | – | – | inhibition at 10 µM (HUVEC [5]): 51.9%; inhibition at 10 µM (HUVEC [6]): 57.6% |
| CCC(C)n1ncn(-c2ccc(N3CCN(c4ccc(OCC5COC(C)(c6ccc(Cl)cc6Cl)O5)cc4)CC3)cc2)c1=O (stereo not given) | 23800 | 17.8 | 6.85 | 6.77 | pIC50 (Cytochrome P450 3A4): < 5.00; inhibition (HUVEC [7]): Active; inhibition (HUVEC [8]): Active |
| CCCn1ncn(-c2ccc(N3CCN(c4ccc(OC[C@@H]5CO[C@](C)(c6ccc(Cl)cc6Cl)O5)cc4)CC3)cc2)c1=O | 49900 | – | < 5.00 | 5.85 | – |
| CC[C@@H](C)n1ncn(-c2ccc(N3CCN(c4ccc(OC[C@@H]5CO[C@@](C)(c6ccc(Cl)cc6Cl)O5)cc4)CC3)cc2)c1=O | 53200 | – | 6.72 | 7.66 | pIC50 [9]: 6.72; GI50 [10]: 600 nM |
| CCC(C)n1ncn(-c2ccc(N3CCN(c4ccc(OCC5COC(Cn6cncn6)(c6ccccc6)O5)cc4)CC3)cc2)c1=O (stereo not given) | 8300 | 13.1 | 6.38 | 6.35 | – |
| CC[C@@H](C)n1ncn(-c2ccc(N3CCN(c4ccc(OC[C@H]5CO[C@@](C)(c6ccc(Cl)cc6Cl)O5)cc4)CC3)cc2)c1=O | 65000 | – | 5.18 | 5.55 | – |
| O=c1[nH]ncn1-c1ccc(N2CCN(c3ccc(OCC4COC(Cn5cncn5)(c5ccc(Cl)cc5Cl)O4)cc3)CC2)cc1 (stereo not given) | 5800 | 1.1 | 7.37 | 6.92 | – |
| CC[C@H](C)n1ncn(-c2ccc(N3CCN(c4ccc(OC[C@@H]5CO[C@](C)(c6ccc(Cl)cc6Cl)O5)cc4)CC3)cc2)c1=O | 2500 | – | 5.73 | 6.82 | pIC50 [9]: 6.59; GI50 [10]: 390 nM |
| O=[N+]([O-])c1ccc(N2CCN(c3ccc(OCC4COC(Cn5cncn5)(c5ccc(Cl)cc5Cl)O4)cc3)CC2)cc1 (stereo not given) | 8400 | 1.5 | 6.89 | 7.05 | – |
| CC[C@@H](C)n1ncn(-c2ccc(N3CCN(c4ccc(OCC5COC(Cn6cncn6)(c6ccc(Cl)cc6Cl)O5)cc4)CC3)cc2)c1=O (stereo not given in full) | 1700 | 3 | 6.85 | 6.80 | – |
| CCC(C)n1ncn(-c2ccc(N3CCN(c4ccc(OC[C@H]5CO[C@@](C)(c6ccc(Cl)cc6Cl)O5)cc4)CC3)cc2)c1=O (relative stereo) | 3690 | – | 6.07 | 7.15 | GI50 [10]: 2900 nM |
| CCCn1ncn(-c2ccc(N3CCN(c4ccc(OC[C@H]5CO[C@](C)(c6ccc(Cl)cc6Cl)O5)cc4)CC3)cc2)c1=O | 84100 | – | < 5.00 | 6.70 | GI50 [10]: 22400 nM |
| CCC(C)n1ncn(-c2ccc(N3CCN(c4ccc(OCC5COC(C)(Cn6cncn6)O5)cc4)CC3)cc2)c1=O (stereo not given) | 18400 | 61.4 | – | – | – |
| CCCn1ncn(-c2ccc(N3CCN(c4ccc(OCC5COC(Cn6cncn6)(c6ccc(Cl)cc6Cl)O5)cc4)CC3)cc2)c1=O (stereo not given) | 4700 | 58.5 | – | – | – |
| CCC(C)n1ncn(-c2ccc(N3CCN(c4ccc(OC[C@@H]5CO[C@@](C)(c6ccc(Cl)cc6Cl)O5)cc4)CC3)cc2)c1=O (stereo not given in full) | 3320 | – | 7.04 | 7.11 | GI50 [10]: 2000 nM |
| CC[C@@H](C)n1ncn(-c2ccc(N3CCN(c4ccc(OC[C@H]5CO[C@](C)(c6ccc(Cl)cc6Cl)O5)cc4)CC3)cc2)c1=O | 12100 | – | 6.27 | 6.89 | inhibition (HUVEC [5]): inactive; inhibition (HUVEC [6]): inactive |
| CCCn1ncn(-c2ccc(N3CCN(c4ccc(OC[C@@H]5CO[C@@](C)(c6ccc(Cl)cc6Cl)O5)cc4)CC3)cc2)c1=O | 26500 | – | 5.39 | 5.89 | – |
| CC[C@H](C)n1ncn(-c2ccc(N3CCN(c4ccc(OC[C@H]5CO[C@@](C)(c6ccc(Cl)cc6Cl)O5)cc4)CC3)cc2)c1=O | 78300 | – | < 5.00 | 6.26 | – |
| CC[C@@H](C)n1ncn(-c2ccc(N3CCN(c4ccc(OC[C@@H]5CO[C@](C)(c6ccc(Cl)cc6Cl)O5)cc4)CC3)cc2)c1=O | 12800 | – | 5.62 | 7.62 | pIC50 [9]: 6.54; GI50 [10]: 1000 nM; inhibition (HUVEC [5]): inactive; inhibition (HUVEC [6]): inactive |
| CC[C@H](C)n1ncn(-c2ccc(N3CCN(c4ccc(OC[C@H]5CO[C@](C)(c6ccc(Cl)cc6Cl)O5)cc4)CC3)cc2)c1=O | 7700 | – | 5.96 | 5.60 | – |
| CC[C@@H]([C@H](C)O)n1ncn(-c2ccc(N3CCN(c4ccc(OC[C@@H]5CO[C@@](Cn6cncn6)(c6ccc(F)cc6F)C5)cc4)CC3)cc2)c1=O [POSACONAZOLE] | 1600 | – | 6.85 | 6.27 | – |
| CC[C@H](C)n1ncn(-c2ccc(N3CCN(c4ccc(OC[C@@H]5CO[C@@](C)(c6ccc(Cl)cc6Cl)O5)cc4)CC3)cc2)c1=O | 18300 | – | 6.33 | 6.42 | – |
| CCC(C)n1ncn(-c2ccc(N3CCN(c4ccc(OCC5COC(Cn6cncn6)(c6ccc(Cl)cc6Cl)O5)cc4)CC3)cc2)c1=O (stereo not given) [ITRACONAZOLE] | 400 | 1.7 | 7.20 | 6.85 | pIC50 [11]: 6.16; pIC50 [9]: 6.41; inhibition (HUVEC [7]): Active; GI50 [10]: 440 nM; inhibition (HUVEC [8]): Active; pIC50 (HUVEC [12]): 6.80 |
| Nc1ccc(N2CCN(c3ccc(OCC4COC(Cn5cncn5)(c5ccc(Cl)cc5Cl)O4)cc3)CC2)cc1 (stereo not given) | 42700 | 6.1 | 6.80 | 6.92 | GI50 [10]: 900 nM |
| CC[C@H](C)n1ncn(-c2ccc(N3CCN(c4ccc(OCC5COC(Cn6cncn6)(c6ccc(Cl)cc6Cl)O5)cc4)CC3)cc2)c1=O (stereo not given in full) | 2500 | 6.9 | 6.80 | 6.85 | – |
